Assay results from PMC11223151 (ACS Omega, 2024).
≈ marks a conversion by molar mass, not a printed value. Values belong to the molecule of their own block, whether it stands above or below them.

Key:
Assay type in all cases: cell-based
[1] = system: human lymphocytes; assay: Comet assay
Procedure, shortened: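 Freshly isolated human lymphocytes from fresh blood were exposed to test compound at 40–0.078 μg/mL. Controls were 20% DMSO (positive) and normal saline (negative). Cells in low-melting agarose went onto slides precoated with normal-melting agarose, then cold lysis overnight, alkaline unwinding at pH >13, and electrophoresis for 30 min at 300 mA, 24 V. Slides were neutralised at pH 7.5 and ethidium bromide-stained. Tail length and head diameter were scored by fluorescence microscopy, damage index by formula, reported as mean ± SD of 3–5 experiments.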

[2] = system: MCF-7 cell line; assay: MTT assay, anticancer activity on MCF-7 cell line; details: Homo sapiens, MCF7, 48 h
[3] = system: Vero cell line; assay: MTT assay, cytotoxicity on Vero; details: Chlorocebus sabaeus, 48 h, read-out: IC50 Vero cell line

- fragmentation % ([1]; positive control, 20%): 100%
Compound: C[S+](C)[O-] [20% DMSO, Dimethyl sulfoxide]
- damage index ([1]; positive control, 20%): 45
- genetic damage index ([1]; positive control, 20%): 1.8

- IC50 ([2]; read-out: IC50 MCF7 cell line): 11.5 µg/mL (≈ 31.1 µM)
- fragmentation % ([1]; 0.078 μg/mL): 0%
- mean tail length n = 25 ([1]; 0.078 μg/mL): 0.36 ± 0.47
- fragmentation % ([1]; 0.156 μg/mL): 0%
- mean tail length n = 25 ([1]; 0.156 μg/mL): 0.46 ± 0.38
- fragmentation % ([1]; 0.3125 μg/mL): 0%
- mean tail length n = 25 ([1]; 0.3125 μg/mL): 0.57 ± 0.22
- fragmentation % ([1]; 0.625 μg/mL): 0%
- mean tail length n = 25 ([1]; 0.625 μg/mL): 0.54 ± 0.28
- fragmentation % ([1]; 1.25 μg/mL): 0%
- mean tail length n = 25 ([1]; 1.25 μg/mL): 0.68 ± 0.35
- fragmentation % ([1]; 2.5 μg/mL): 0%
- mean tail length n = 25 ([1]; 2.5 μg/mL): 0.68 ± 0.74
- fragmentation % ([1]; 5 μg/mL): 0%
- mean tail length n = 25 ([1]; 5 μg/mL): 1.14 ± 0.72
- fragmentation % ([1]; 10 μg/mL): 4%
- mean tail length n = 25 ([1]; 10 μg/mL): 1.28 ± 0.28
- fragmentation % ([1]; 20 μg/mL): 8%
- mean tail length n = 25 ([1]; 20 μg/mL): 1.31 ± 0.74
- fragmentation % ([1]; 40 μg/mL): 12%
- mean tail length n = 25 ([1]; 40 μg/mL): 1.86 ± 0.73
Compound: COc1cc(/C=C/C(=O)CC(=O)/C=C/c2ccc(O)c(OC)c2)ccc1O [curcumin]
- inhibition at 40 µg/mL ([2]; read-out: percentage inhibition against MCF7 cell line): 64%
- damage index ([1]; 0.078 μg/mL): 0
- genetic damage index ([1]; 0.078 μg/mL): 0
- damage index ([1]; 0.156 μg/mL): 0
- genetic damage index ([1]; 0.156 μg/mL): 0
- damage index ([1]; 0.3125 μg/mL): 0
- genetic damage index ([1]; 0.3125 μg/mL): 0
- damage index ([1]; 0.625 μg/mL): 0
- genetic damage index ([1]; 0.625 μg/mL): 0
- damage index ([1]; 1.25 μg/mL): 0
- genetic damage index ([1]; 1.25 μg/mL): 0
- damage index ([1]; 2.5 μg/mL): 0
- genetic damage index ([1]; 2.5 μg/mL): 0
- damage index ([1]; 5 μg/mL): 0
- genetic damage index ([1]; 5 μg/mL): 0
- damage index ([1]; 10 μg/mL): 1
- genetic damage index ([1]; 10 μg/mL): 0.04
- damage index ([1]; 20 μg/mL): 2
- genetic damage index ([1]; 20 μg/mL): 0.08
- damage index ([1]; 40 μg/mL): 3
- genetic damage index ([1]; 40 μg/mL): 0.12
- IC50 [3]: 23.2 µg/mL (≈ 63 µM)
